Screening results: PubChem, several laboratories
In the library only some 2.2% were active in any assay of this set; here they are far more common.
PKD1 inh = inhibitors of human PKD1 kinase; PKD1 kinase fluorescence polarization assay; inhibition, % (no concentration beside the values); 200,000 tested, 0.056% active; AID 797; in the data active = inhibition above about 50%
FLuc stim CS = firefly luciferase counter-screen for stimulation assays | P08659 | ATPlite luciferase biochemical, luminescence, 10 min; 0 = ATP-free wells, 1 = DMSO control | activation factor at 10 µM | 200,000 tested, under 10 active;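 active = luciferase activation factor, scaled between plate controls, of at least 2 with compound at 10 µM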
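System: luciferase plus luciferin reagent, cell-free; medium: PBS as buffer for the ATP substrate; dosing: test compounds dosed from 2 mM stocks in 100% DMSO; timing: 10 min post-reagent at room temperature; measured by: luminescence measurement of luciferase light output; evaluation: luciferase activation, seen as luminescence increase over controls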
PPC-1+TRAIL kill = kills PPC-1 cancer cells in the presence of TRAIL; PPC-1 cells + TRAIL, ATPLite viability luminescence; cell killing (% activity), % at 4 µM or 5 µM; 220,000 tested, 0.41% active; AID 1443;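 active = cell killing above 50% in the first pass at 4 µM, then a duplicate retest at 5 µM averaging 50% or more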;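 also: plate controls were cells with TRAIL plus DMSO for no effect and medium-only wells lacking cells for full effect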
FLuc inh counter = Photinus pyralis luciferase inhibition counter-screen | P08659 | ATPLite firefly luciferase biochemical luminescence, 10 min | inhibition, % at 10 µM | 200,000 tested, 1.5% active | AID 1006;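 active = inhibition above about 50% when tested at 10 µM, limit read from the data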
Wee1 degr inh = blocks degradation of human Wee1 kinase. reporter increase, % at 5 µM. AID 1321. HeLa Luc-Wee1K328M stability, luciferase luminescence; 100% = proteasome inhibitor MG132 effect. P30291. 220,000 tested, 1.2% active;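 active = activation above the mean of all tested compounds plus 3 SD, set per screening run, cut at about 8.8% in these data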;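 also: cells exposed to compound for 20 h before luminescence read; 0% = DMSO alone and 100% = MG132 at 30 µM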
TRAIL sens C8 = sensitizes caspase-8 expressing cells to TRAIL | NB7+C8 cells + TRAIL, ATPlite viability luminescence | inhibition (viability loss, TRAIL sensitization), % at 10 µM | 360,000 tested, 1% active | AID 624354;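 active = compounds causing at least 50% loss of cell viability in the single-dose screen, relative to plate controls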
Active calls of the source: *; . = no result given.

SMILES | PKD1 inh | FLuc stim CS | PPC-1+TRAIL kill | FLuc inh counter | Wee1 degr inh | TRAIL sens C8
Cc1ccc2sc(N(CCCN(C)C)C(=O)c3ccc(S(=O)(=O)N(C)Cc4ccccc4)cc3)nc2c1C | . | . | . | . | . | 69*
COc1ccc2[nH]c(=O)cc(C(=O)O)c2c1 | 4 | 1.1 | -10 | -5 | 0 | -9
O=C(CCl)Nc1cccc(Oc2cnccn2)c1 | . | . | . | . | . | 11
CN(C)/C=C(/C(=O)c1ccc(Cl)cc1Cl)S(=O)(=O)c1ccc(Cl)cc1 | 5 | 1.1 | -13 | -7 | 1 | -3
COc1ccc(Cl)cc1S(=O)(=O)N(C)CC(=O)NCc1ccccn1 | . | . | . | . | . | -6
COc1ccccc1N1CCN(C(=O)c2cccc(S(=O)(=O)N3c4ccccc4CC3C)c2)CC1 (configuration not stated) | . | . | . | . | . | 33
COc1ccc2nc(-c3ccc(N)cc3)[nH]c2c1 | -6 | 0.4 | 25 | 65* | -2 | 34
Clc1ccc(-c2cn3c(n2)CCC3)cc1 | 3 | 0.9 | 12 | 10 | 9.4* | 17
O=C(CN1CCN(S(=O)(=O)c2ccc(F)cc2)CC1)Nc1ccc(Cl)c(C(F)(F)F)c1 | 3 | 1.1 | 0 | -6 | 0 | 60*
O=C(N/N=C/c1cc(Cl)ccc1O)c1ccc(Br)cc1 | -1 | 0.9 | 23 | 9 | -1 | 43
O=C(CN1CCN(S(=O)(=O)c2ccccc2)CC1)N1CCc2ccccc21 | . | . | . | . | . | -8
Cc1nc2ccc(NC(=O)Cc3cccc(F)c3)cc2s1 | -9 | 1 | 3 | 4 | -1 | 3
CSc1ccc(NC(=O)c2cccnc2)cc1C#N | -3 | 1 | 0 | -2 | 8.8* | -1
O=C1NC[C@H](CCCCN2CCN(CC3CCCCC3)C(=O)C2=O)N(CCC2CCCCC2)C1=O | . | . | . | . | . | -8
COc1ccc(C(=O)N2CCCC(Nc3ccc(F)cc3)C2)c(OC)c1 (configuration not stated) | . | . | . | . | . | -10
CCOc1ccc(S(=O)(=O)N2CCN(C(=O)c3cc4c(s3)CCCC4)CC2)cc1 | 0 | 1.1 | 0 | -5 | -1 | 5
C=CCN=C1NN=C(c2cc(C)n(CCOC)c2C)CS1 | -5 | 0.1 | 15 | 89* | -5 | -5
CC(/C=N/NC(=O)c1ccncc1)=C\c1ccccc1 | 3 | 0.4 | 5 | 61* | 0 | 26
O=C(Nc1ccc(N2CCCC2)cc1)c1cccc(F)c1 | -11 | 0.4 | 23 | 59* | 0 | 12
COc1ccc(NC(=O)C2CCCN2S(=O)(=O)c2cccc3cccnc23)cc1OC (configuration not stated) | . | . | . | . | . | 8
Cc1cc(/C=C(\C#N)c2nnc(N3CCOCC3)n2-c2ccccc2)c(C)n1-c1ccccc1 | -7 | 1 | 8 | -4 | 10* | .
CCOC(=O)C1=C(N)n2c(s/c(=C\c3cccnc3)c2=O)=C(C(=O)OC)C1c1cccnc1 (configuration not stated) | -3 | . | . | . | 10* | -5
Nc1[nH]c(N=NC(=O)c2ccc(F)cc2)c2ccccc12 | 2 | 0.4 | 27 | 55* | 4 | 35
COC(=O)c1ccc(-c2nc(-c3cccs3)no2)cc1 | -8 | 0.3 | 34 | 72* | 1 | 58*
C=CCN1C(=O)CSc2ccc(C(=O)NCc3cccs3)cc21 | 2 | 1.1 | 14 | -8 | -3 | -2
SMILES | PKD1 inh | FLuc stim CS | PPC-1+TRAIL kill | FLuc inh counter | Wee1 degr inh | TRAIL sens C8
Nc1nc2ccccc2n1C(=O)c1cccs1 | -4 | 0.3 | 30 | 69* | 4 | 47
COc1ccc(CCNC(=O)c2ccc3nc[nH]c3c2)cc1 | . | . | . | . | . | -12
CC(C)C1N=C(c2ccc3c(c2)OCO3)CC(c2ccccc2O)N1 (configuration not stated) | -6 | 1 | 2 | -2 | 9.4* | -4
O=C(c1ccc(COc2ccccc2Cl)o1)N1N=C(C(F)F)CC1(O)C(F)F (configuration not stated) | 9 | 1 | 20 | -2 | 11* | -17
COc1ccc(OCC(=O)N/N=C/c2ccc(N(C)C)cc2)cc1 | 3 | 0.4 | 5 | 63* | -1 | 25
CCc1cc2c(COC(=O)c3cc(S(=O)(=O)N4CCOCC4)ccc3F)cc(=O)oc2cc1O | . | . | . | . | . | 75*
C=CCNC(=O)c1sc(-c2ccccc2)nc1C | -10 | 1 | -4 | 2 | 4 | 6
Cn1c(NCCN2CCCC2)nc2cc(-c3ccccc3)sc2c1=O | . | . | . | . | . | 7
